Measured values as given in the EternaBench riboswitch data.

System: MS2 coat protein
Test: apparent Kd, MS2 coat protein; higher = weaker binding; RNA-MaP array; FMN 200 µM where present
How it was run: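 Two titrations, one without ligand and one with constant ligand, were run with SNAP-549-labelled MS2 coat protein from 0.7 or 1.5 nM, doubling to 3 µM. The targets were designs transcribed by stalled E. coli RNA polymerase on Illumina sequencing-chip clusters, in 100 mM Tris-HCl pH 7.5, 80 mM KCl, 4 mM MgCl2, BSA, DTT, yeast tRNA and Tween-20. The apparent Kd is the median of filtered per-cluster binding-curve fits, with green signal normalised to red-channel RNA signal and control-cluster median Fmax.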

[1] = designed as: OFF switch for flavin mononucleotide, no ligand
[2] = ligand present: flavin mononucleotide, designed as: OFF switch for flavin mononucleotide
[3] = designed as: ON switch for flavin mononucleotide, no ligand
[4] = ligand present: flavin mononucleotide, designed as: ON switch for flavin mononucleotide

| Sequence | apparent Kd [1] [nM] | apparent Kd [2] [nM] | apparent Kd [3] [nM] | apparent Kd [4] [nM] |
| --- | --- | --- | --- | --- |
| UAGAAGUCAGGAUAUGCAUGGCGGGACUUGCGUCGUGGCGUGCAGAAGGGACAUGAGGAUCACCCAUGUGGAGA | 117 | 369 |  |  |
| GACUAGGCAGGAUAUACAUGAGGAUCACCCAUGUGUCUGCGUUAAGCACGUGAAGACGGUAGAAGGGCCUACAC | 14.4 | 18.1 |  |  |
| AAUUAUUUGUAGAAGGAAGGAGAUUUUGUAUUCUUAGGAUAUACUAUUACAUGAGGAUCACCCAUGUUUGUUGGGUUGCAAUGU | 315 | 323 |  |  |
| GGAUAGGACAGAGGAUAUACGUGCUAGAUAUACUAGCAAAAUUUCCUCACAUGAGGAUCACCCAUGUAGAAGGCUGUCCUAUCG | 15.6 | 399 |  |  |
| GUCAGCUCGUGAGGAUAUACAACACUGCUUCGGCAGUGUAUUAAGAUCACAUGAGGAUCACCCAUGUAGAAGGCACGAGCUCAU | 15.2 | 246 |  |  |
| GUCAUUUAUGUAGGAUAUGCGAGGCGAGCCUGAGCAGAAGGACAUGAGGAUCACCCAUGUAUUGCGGUUUAUGUUCAGAUCGCU | 16.3 | 19 |  |  |
| AGCUGUGGCAGAGGAUAUACUACCAUAAUCCAUUGCAAAUAGCGAUGGACAUGAGGAUCACCCAUGUAGAAGGCUGUCUCAGCA | 68.2 | 275 |  |  |
| GGACAUUUACAGAAGGGCAAUUUAUUUAUUGAUUAUUUAGUUCUGUUUUGCAGGAUAUGUAAUACAUGAGGAUCACCCAUGUCC |  |  | 188 | 74 |
| GUGAGGUAAGGAUAUAGGAGAAAAGAUAAGGUAUGAGAGUUCUAGAAGGUACAUGAGGAUCACCCAUGUUAGGG | 224 | 193 |  |  |
| CGCGAAUUACAGAAGGGACAAGGGAUAAAACCCAGGUCUUGCAGUAGACAUGAGGAUCACCCAUGUCAGGAUAUGUAGAGAGUU | 17.2 | 95.5 |  |  |
| GCACGAAGCUAGAAGGGCGAUUUGCACAUGAGGAUCACCCAUGUCCAACGUAGGAUAUGGCUGGCGGGAACGCAAGGUGCGCGC |  |  | 330 | 37.3 |
| UCUAAGCGAAUCAAGAUGGAUAGAACAUGAGGAUCACCCAUGUAGGAUAUGCUACACAAAGUGUAGCAGAAGGACAAGCUUAGA | 25.9 | 36.2 |  |  |
| GGAAAACAUGAGGAUCACCCAUGUGAGGAUAUCGAUGUCCAAAGAGAGGUGCGGGACUCGAGAAGGCACUUGGA | 45.9 | 50.2 |  |  |
| UUUUAACAUGAGGAUCACCCAUGUGAGGAUAUCGAAAUUUAUAUUAAUAUUUAUUUUACGAGAAGGCACAUUUU | 98 | 102 |  |  |
| AGCUAGUCAGGAUAUACAAACAUGUCAAAAGACGUGAGGGAACAUGAGGAUCACCCAUGUAGAAGGGACUAGCA | 53.6 | 195 |  |  |
| AUCUUUAACAUAGGAUAUAGUAUGAAGGUUUAUUUAGAAGGAUGUCACAUGAGGAUCACCCAUGUAUUAGGAUUACCCAUGUAU | 30.1 | 23.1 |  |  |
| GGCGAGUAAGGAUAUUUUAACCUACAGACGAGUGAUGGUUAAGAGAAGGUACAUGAGGAUCACCCAUGUCAUCC | 16.2 | 19.8 |  |  |
| AAAAAGGCAGGAUAUACGAGUCAAAGAAAAGACAAAAGGAGACAUGAGGAUCACCCAUGUAGAAGGGCCAAAAA | 26.7 | 87.7 |  |  |
| UGUUGUAUUACAGGAUAUCUAUGAUUUUUAUUAAGAGAAGGGUAUUCACAUGAGGAUCACCCAUGUAUAUACGAGGAAGUUGUG |  |  | 35.2 | 36 |
| CUCUUGUUAGGAUAUCAAACUGGCGGCGGAGCCGGCAGUAGUGAGAAGGGACAUGAGGAUCACCCAUGUAAGAA | 81.9 | 155 |  |  |
| GUGGAGUACGUAGGAUAUGUAGGAUAUUCCUACAUGAGGAUCACCCAUGUUGACAUGGAGGAAGGACAGAAGGACGUGCUCCAG |  |  | 265 | 256 |
| AUGGACGCAGGAUAUACAUGAGGAUCACCCAUGUUAGGGUUAAGAGAAGGAAGGGAGAGUAGAAGGGCGAGAGU | 118 | 89.3 |  |  |
| GGAUUACAAAUUUAUUUAAUUCACAUGAGGAUCACCCAUGUGUAGGAUAUGCUAGUUAAGUAAUAGCAGAAGGACAUGUGCCUU | 8.82 | 9.26 |  |  |
| AUCAGCUCGUCAGGAUAUACGUCUCUGCGUCAGCAGUGUGGUAAGAUCACAUGAGGAUCACCCAUGUAGAAGGGACGAGCUGAU | 42.9 | 691 |  |  |
| AGCAACAUGAGGAUCACCCAUGUUGGUUCGAAAACGGACUCACAGGAUAUACGGCAUAAUCGCUCGUAGAAGGGUGCGUCCUCA |  |  | 14 | 12.8 |
| CUCUCUCAUCGAGGAUAUCGAACUUCCACCCUUCGAGAAGGCGACAUGAGGAUCACCCAUGUAAGGAGGACACUCACUCACACA | 22.6 | 20.9 |  |  |
| UGGUACUAGGGAGGAUAUGGGAAGAUACAUGAGGAUCACCCAUGUUUAAGAAUGCCGAGAGGUAACUAGAAGGCCCUAGUACCU |  |  | 455 | 15.1 |
